This note sets out measurements from ChEMBL document CHEMBL3596131, “Discovery of a novel trans-1,4-dioxycyclohexane GPR119 agonist series” (Bioorg Med Chem Lett, 2015).

pEC50: −log10 of the molar value. Active and inactive are the calls of the source. No cut-off for these calls is given here. Where only a bound is given, the exact number is not on record here.

Series [1] has as its target T1, Glucose-dependent insulinotropic receptor (Rattus norvegicus, UniProt Q7TQN8).
T1 sequence (Q7TQN8 whole entry): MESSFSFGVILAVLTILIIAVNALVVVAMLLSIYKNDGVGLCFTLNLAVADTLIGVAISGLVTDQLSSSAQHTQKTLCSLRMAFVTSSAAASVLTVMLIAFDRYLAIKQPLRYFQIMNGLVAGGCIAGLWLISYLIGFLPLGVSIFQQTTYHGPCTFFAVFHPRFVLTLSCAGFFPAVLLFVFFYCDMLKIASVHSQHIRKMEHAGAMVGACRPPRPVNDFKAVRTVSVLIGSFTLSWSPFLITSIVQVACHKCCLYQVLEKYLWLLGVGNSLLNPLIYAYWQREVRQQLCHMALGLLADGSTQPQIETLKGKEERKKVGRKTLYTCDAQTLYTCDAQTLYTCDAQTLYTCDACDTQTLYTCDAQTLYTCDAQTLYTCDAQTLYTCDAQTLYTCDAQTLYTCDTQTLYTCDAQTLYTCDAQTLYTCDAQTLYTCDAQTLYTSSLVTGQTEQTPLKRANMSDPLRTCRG
The series is described as follows: Agonist activity at rat GPR119 by HTRF cAMP assay. The format is functional.

The nature of series [2]: Half life in rat liver microsomes. The series is classed as ADME.
The nature of series [3]: Half life in mouse liver microsomes. The series is classed as ADME.
Series [4] deals with T2, Uncharacterized protein (Canis lupus familiaris, UniProt A0A8C0THM6).
T2 sequence (A0A8C0THM6 whole entry): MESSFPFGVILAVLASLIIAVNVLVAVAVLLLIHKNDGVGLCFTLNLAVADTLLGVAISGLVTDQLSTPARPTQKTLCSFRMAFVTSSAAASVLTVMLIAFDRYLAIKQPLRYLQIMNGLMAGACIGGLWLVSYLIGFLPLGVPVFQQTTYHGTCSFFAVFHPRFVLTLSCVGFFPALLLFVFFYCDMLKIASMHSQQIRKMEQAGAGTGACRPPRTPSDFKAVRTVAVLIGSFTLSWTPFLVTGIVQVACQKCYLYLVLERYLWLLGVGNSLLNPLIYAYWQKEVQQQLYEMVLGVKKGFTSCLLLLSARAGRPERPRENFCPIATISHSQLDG
The series is described as follows: Agonist activity at canine GPR119 by HTRF cAMP assay. On the technique in general: In TR-FRET formats the signal depends on donor and acceptor labels being close together.

Series [5] addresses T3, Uncharacterized protein (Canis lupus familiaris) (UniProt A0A8C0THM6).
T3 sequence (whole entry): T2 sequence (A0A8C0THM6 whole entry)
The series can be described thus: Agonist activity at canine GPR119 by HTRF cAMP assay relative to AR231453.

The nature of series [6]: Agonist activity at monkey GPR119 by HTRF cAMP assay. More on the design: species or system Macaca mulatta.
Series [7] has as its target T4, Glucose-dependent insulinotropic receptor (Mus musculus, UniProt Q7TQP3).
T4 sequence (Q7TQP3 whole entry): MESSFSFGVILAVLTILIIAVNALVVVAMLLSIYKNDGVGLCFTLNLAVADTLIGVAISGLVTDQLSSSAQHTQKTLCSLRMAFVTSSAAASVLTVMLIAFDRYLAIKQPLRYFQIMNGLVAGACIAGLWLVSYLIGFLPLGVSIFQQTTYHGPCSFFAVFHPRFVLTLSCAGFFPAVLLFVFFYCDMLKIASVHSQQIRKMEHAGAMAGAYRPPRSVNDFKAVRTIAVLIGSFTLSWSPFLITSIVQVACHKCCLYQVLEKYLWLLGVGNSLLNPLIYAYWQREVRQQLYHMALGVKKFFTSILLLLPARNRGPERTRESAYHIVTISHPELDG
The series can be described thus: Agonist activity at mouse GPR119 by HTRF cAMP assay. The format is functional.

The nature of series [8]: Plasma protein binding in human. The settings on record: read-out: PPB (converted). The format is ADME, cell-free.
A short description of series [9]: Volume of distribution at steady state in Sprague-Dawley rat at 2 mg/kg, iv and po. The settings on record: in vivo, read-out: Vdss. The format is ADME, organism-based. The procedure, abridged: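 Male Sprague-Dawley rats received 2 mg/kg intravenously or 2 mg/kg orally in 20% hydroxypropyl-β-cyclodextrin. Steady-state volume of distribution was taken from the plasma pharmacokinetic profile and reported in L/kg.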

A short description of series [10]: Terminal half life in Sprague-Dawley rat at 2 mg/kg, iv and po. The series is classed as ADME, organism-based. The settings on record: in vivo, read-out: beta t1/2 (converted). The procedure, abridged: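 Male Sprague-Dawley rats; 2 mg/kg IV and 2 mg/kg PO in 20% hp-β-CD; clearance, Vss, terminal t1/2, Cmax, AUClast and oral bioavailability derived.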
Series [11] is described as follows: Plasma concentration in Sprague-Dawley rat at 2 mg/kg, po measured at 2 hrs. The format is ADME, organism-based. The procedure, abridged: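 Abbreviated CNS study in male SD rats given 2 mg/kg orally in 20% hp-β-CD; brain (ng/g) and plasma (ng/mL) levels sampled at 2 h post-dose, brain/plasma ratio calculated.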
Series [12] relates to Mus musculus. The series can be described thus: In vivo activation of GPR119 in normoglycemic 129SVE mouse assessed as increase in GIP level in plasma at 3 to 30 mg/kg, po measured after 45 mins relative to vehicle-treated control. The series is classed as functional, organism-based. The procedure, abridged: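 Normoglycemic male 129SVE mice dosed orally (3 and 30 mg/kg); plasma GIP measured 45 min after dosing versus vehicle-treated controls; AR231453 at 30 mg/kg as reference agonist.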

Series [13] has as its system Rattus norvegicus. The series can be described thus: Antidiabetic activity in Zucker diabetic fatty rat assessed as decrease in HbA1C level at 10 mg/kg, qd administered over 4 weeks measured on day 28 post last dose relative to vehicle-treated control. The format is functional. On the set-up: scale not given: the % may be the effect or the level left. The procedure, abridged: (§1)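 Chronic study in ZDF rats: once-daily dosing at 1, 3 or 10 mg/kg for 4 weeks, vehicle 0.5% methylcellulose; fed glucose and body weight tracked at dosing times, HbA1c measured on day 28 relative to vehicle.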

In series [14] the test system is Rattus norvegicus. The series is described as follows: Toxicity in Zucker diabetic fatty rat assessed as effect on body weight at 1 to 10 mg/kg, qd administered over 4 weeks measured during compound dosing. The format is organism-based. The settings on record: in vivo, 672 h. The procedure, abridged:
as §1

Series [15] concerns the target Cytochrome P450 2C19 (Homo sapiens, UniProt P33261). The series can be described thus: Inhibition of CYP2C19 in human liver microsomes. The format is ADME. Background: Liver microsomes are a subcellular fraction often used to study metabolism.
Series [16] has as its target T5, Cytochrome P450 1A2 (Homo sapiens, UniProt P05177).
T5 sequence (P05177 whole entry): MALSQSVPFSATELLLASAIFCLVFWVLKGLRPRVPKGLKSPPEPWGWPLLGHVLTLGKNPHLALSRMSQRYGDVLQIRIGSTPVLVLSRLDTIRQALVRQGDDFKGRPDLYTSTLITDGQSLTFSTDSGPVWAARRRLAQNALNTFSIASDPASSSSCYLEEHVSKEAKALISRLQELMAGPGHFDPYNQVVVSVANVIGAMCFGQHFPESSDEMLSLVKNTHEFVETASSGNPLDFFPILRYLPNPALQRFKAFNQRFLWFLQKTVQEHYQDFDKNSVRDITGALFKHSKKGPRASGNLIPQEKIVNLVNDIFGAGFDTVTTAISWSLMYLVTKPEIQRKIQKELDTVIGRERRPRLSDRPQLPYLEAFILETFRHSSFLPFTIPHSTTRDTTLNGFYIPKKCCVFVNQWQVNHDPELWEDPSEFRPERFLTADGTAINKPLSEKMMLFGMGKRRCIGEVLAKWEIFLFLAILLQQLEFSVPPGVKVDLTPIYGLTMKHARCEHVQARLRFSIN
The series is described as follows: Inhibition of CYP1A2 in human liver microsomes. The series is classed as ADME.

Series [17] deals with HepG2. The series can be described thus: Cytotoxicity against human HepG2 cells. The format is cell-based.

Chain of Cytochrome P450 2C19 (P33261 whole entry): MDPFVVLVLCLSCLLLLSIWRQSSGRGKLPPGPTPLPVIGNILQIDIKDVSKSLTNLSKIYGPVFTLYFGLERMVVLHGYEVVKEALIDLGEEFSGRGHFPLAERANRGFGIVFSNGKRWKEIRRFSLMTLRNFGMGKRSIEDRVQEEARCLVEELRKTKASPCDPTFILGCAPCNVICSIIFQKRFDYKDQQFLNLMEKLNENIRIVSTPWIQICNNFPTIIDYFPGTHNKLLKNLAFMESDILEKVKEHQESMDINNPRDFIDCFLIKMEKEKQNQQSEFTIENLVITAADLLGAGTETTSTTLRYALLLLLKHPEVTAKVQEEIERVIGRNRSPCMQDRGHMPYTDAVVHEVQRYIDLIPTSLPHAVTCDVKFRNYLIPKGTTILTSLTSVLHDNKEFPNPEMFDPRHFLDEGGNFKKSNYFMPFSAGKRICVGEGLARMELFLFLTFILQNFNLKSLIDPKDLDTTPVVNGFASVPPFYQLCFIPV

As a reminder, the pEC50 is the negative decadic logarithm of the EC50, by convention in mol/L. By Emax is commonly meant the size of the effect at its maximum, as opposed to the concentration needed. For `C[C@@H](OC(=O)N1CCC(O[C@H]2CC[C@H](Oc3cnc(S(C)(=O)=O)cn3)CC2)CC1)C(F)(F)F`, the pEC50 is 7.54 in [1], 8.21 in series [4], 8.47 in [6] and 7.69 in series [7]. Besides, the figures for the half-life in [2], in [3] and in series [10] were more than 1 h, more than 1 h and 6.45 h, respectively. In series [5], this molecule yielded an Emax of 144%. Further, the fraction unbound in series [8] is 0.025. For the same molecule, the Vd in series [9] came to 2.94 L/kg. Moreover, the concentration at 2 h in [11] came out at 841 ng/mL. Also, the result in series [12] was Active. The figures for the Activity in series [13], in [14] and in [17] were 2.58%, “Non-toxic” and “Non-toxic”, respectively. Besides, the INH was 23.4 µM in series [15] and more than 50 µM in series [16].
